Reference: ChEMBL document CHEMBL4480439, “Fuscasins A-D, Cycloheptapeptides from the Marine Sponge Phakellia fusca” (J Nat Prod, 2019)
pIC50: −log10 of the molar value. Active and inactive are the calls of the source. The calls are words filed in the database; no cut-off is given here. Residues, ends and D or L forms follow the SMILES beside them.

Key:
[1] = test system: HepG2; test: Cytotoxicity against human HepG2 cells assessed as reduction in cell viability up to 20 uM after 72 hrs by CCK8 assay; type: functional, cell-based
Procedure, shortened: (§1)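 Cells grown at 37 °C in DMEM with 10% FBS and antibiotics, seeded at 3 × 10³ cells/well, and exposed to compound for 72 h. CCK-8 reagent was then added for 1 h at 37 °C in 5% CO₂, and OD was read at 450 nm. IC50 was obtained by fitting a log(inhibitor)-response model.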

[2] = test system: HepG2; test: Cytotoxicity against human HepG2 cells assessed as reduction in cell viability after 72 hrs by CCK8 assay; type: functional, cell-based; details: HepG2, 72 h; procedure, shortened: as §1
[3] = test system: PC-9; test: Cytotoxicity against human PC9 cells assessed as reduction in cell viability up to 20 uM after 72 hrs by CCK8 assay; type: functional, cell-based
Procedure, shortened: (§2)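 Cells maintained in RPMI 1640 with 10% FBS and antibiotics, plated at 3 × 10³ cells/well, and treated for 72 h. After 1 h incubation with CCK-8 at 37 °C in 5% CO₂, absorbance was recorded at 450 nm. IC50 came from a log(inhibitor)-response curve fit.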

[4] = test system: MCF7; test: Cytotoxicity against human MCF7 cells assessed as reduction in cell viability up to 20 uM after 72 hrs by CCK8 assay; type: functional, cell-based; procedure, shortened: as §1
[5] = test system: HeLa; test: Cytotoxicity against human HeLa cells assessed as reduction in cell viability up to 20 uM after 72 hrs by CCK8 assay; type: functional, cell-based; procedure, shortened: as §1
[6] = test system: NCI-H460; test: Cytotoxicity against human NCI-H460 cells assessed as reduction in cell viability up to 20 uM after 72 hrs by CCK8 assay; type: functional, cell-based; procedure, shortened: as §2
[7] = test system: H9c2; test: Cytotoxicity against rat H9c2 cells assessed as reduction in cell viability up to 100 uM after 72 hrs by CCK8 assay; type: cell-based; details: h9c2, 72 h; procedure, shortened: as §1
[8] = test system: SW480; test: Cytotoxicity against human SW480 cells assessed as reduction in cell viability up to 20 uM after 72 hrs by CCK8 assay; type: functional, cell-based; procedure, shortened: as §2

## CC(C)C[C@@H]1NC(=O)[C@H](Cc2ccc(O)cc2)NC(=O)[C@H](CC(=O)O)NC(=O)[C@@H]2CCCN2C(=O)[C@H](CC(C)C)NC(=O)[C@@H]2CCCN2C(=O)[C@H](CC(C)C)NC1=O (cyclo(DYLLPLP))
[1]
  Activity: inactive

## CC(C)C[C@@H]1NC(=O)[C@H](C(C)C)NC(=O)[C@H](Cc2ccccc2)N2C(=O)C[C@H](NC(=O)[C@@H]3CCCN3C(=O)[C@@H]3CCCN3C(=O)[C@@H]3CCCN3C1=O)C2=O
[2]
  pIC50: 5.34
[3]
  Activity: inactive
[4]
  Activity: inactive
[5]
  Activity: inactive
[6]
  Activity: inactive
[7]
  Activity: Non-Toxic
[8]
  Activity: inactive

## CC(C)C[C@@H]1NC(=O)[C@H](C)NC(=O)[C@@H]2CCCN2C(=O)[C@H](C)NC(=O)[C@H](Cc2ccc(O)cc2)NC(=O)[C@@H]2CCCN2C(=O)[C@H](Cc2ccc(O)cc2)NC1=O (cyclo(ALYPYAP))
[1]
  Activity: inactive

## CC(C)C[C@@H]1NC(=O)[C@H](C)NC(=O)[C@H](Cc2ccc(O)cc2)NC(=O)[C@H](CCCNC(=N)N)NC(=O)[C@H](CC(N)=O)NC(=O)[C@H](C(C)C)NC(=O)[C@@H]2CCCN2C1=O (cyclo(ALPVNRY))
[1]
  Activity: inactive
